High-throughput results as filed in PubChem BioAssay.
Most compounds without a hit are left out; they make up all but 3.5% or so of the library.
Cneo AK release: causes C. neoformans cell lysis; adenylate kinase release luminescence, 4 h; normalised: neutral wells 0, clomiphene wells 100; lysis activity, % at 15 µM; 360,000 tested, 0.2% active; AID 651654;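 active = mean lysis activity across replicates of at least 80%, whatever share of replicates individually reach that level; inactive = mean lysis activity below 80%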
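Schedule: static 4 h at 37 °C with compound, 1 h detection; system: C. neoformans cells; benchmarks: Clomiphene as positive control; buffer or medium: fresh YPD medium; measure: luminescence rise reflecting yeast cell lysis; measured by: luminescent adenylate kinase detection reagent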
PGC1a acetyl inh: modulators of PGC1a acetylation | U2OS PGC1a acetylation, AlphaScreen anti-acetyl-lysine; with virally co-expressed GCN5 acetyltransferase | inhibition, % at 15.6 µM | 350,000 tested, 0.17% active | AID 651687;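 active = every replicate shows inhibition of at least 40%; inconclusive = mean inhibition at least 40% but some replicate below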;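 also: 0% = neutral control wells and 100% = positive control wells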
HIV Env fusion: blocks HIV Env-driven cell-cell fusion | inhibition, % at 12.3 µM | AID 651610 | 360,000 tested, 1.1% active | HeLa-JRFL Env/CEM21 cell fusion, luciferase;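 active = mean replicate inhibition score of at least 50 and every replicate individually at or above 50; inconclusive = only one of the two criteria met; inactive = mean below 50 and not all replicates reaching 50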;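 also: 0% = plate neutral controls and 100% = maraviroc near 300 nM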
ERAP1 HTS inh: ERAP1 (human) enzyme inhibition | Q9NZ08 | recombinant ERAP1, Leu-AMC fluorescence, 60 min | inhibition, % at 10.7 µM | 340,000 tested, 0.15% active;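 active = mean replicate inhibition of at least 30%, or all replicates individually reaching that 30% level; inactive = mean below 30% and not every replicate reaching it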;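 also: 0% = neutral control wells and 100% = L-leucinethiol positive control wells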
Target sequence (Q9NZ08 whole entry, looked up): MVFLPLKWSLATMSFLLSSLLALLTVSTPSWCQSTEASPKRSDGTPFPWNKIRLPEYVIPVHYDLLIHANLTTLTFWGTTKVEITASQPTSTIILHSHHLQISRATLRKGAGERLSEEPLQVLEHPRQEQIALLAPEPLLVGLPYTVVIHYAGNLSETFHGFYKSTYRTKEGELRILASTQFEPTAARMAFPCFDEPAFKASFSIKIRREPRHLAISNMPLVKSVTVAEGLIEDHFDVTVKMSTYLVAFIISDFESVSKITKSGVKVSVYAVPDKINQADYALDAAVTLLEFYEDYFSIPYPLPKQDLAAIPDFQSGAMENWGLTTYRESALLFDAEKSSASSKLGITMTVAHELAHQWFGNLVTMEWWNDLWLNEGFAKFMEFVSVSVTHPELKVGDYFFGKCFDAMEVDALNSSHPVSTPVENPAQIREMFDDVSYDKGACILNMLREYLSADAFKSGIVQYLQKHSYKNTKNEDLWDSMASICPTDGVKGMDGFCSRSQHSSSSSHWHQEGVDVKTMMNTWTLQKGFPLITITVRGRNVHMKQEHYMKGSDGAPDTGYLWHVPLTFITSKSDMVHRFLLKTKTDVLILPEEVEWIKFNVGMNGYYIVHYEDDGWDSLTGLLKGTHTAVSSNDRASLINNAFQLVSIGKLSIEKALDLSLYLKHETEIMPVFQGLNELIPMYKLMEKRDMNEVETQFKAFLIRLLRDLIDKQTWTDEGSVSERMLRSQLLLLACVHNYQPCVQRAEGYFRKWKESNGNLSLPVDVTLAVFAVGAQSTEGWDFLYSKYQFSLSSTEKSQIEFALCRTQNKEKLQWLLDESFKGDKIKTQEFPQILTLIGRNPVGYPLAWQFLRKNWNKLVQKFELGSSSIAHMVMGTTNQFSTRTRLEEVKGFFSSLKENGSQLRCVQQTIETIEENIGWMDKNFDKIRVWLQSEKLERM
FGF22 binding: FGF22 (human) thermal shift binding; recombinant FGF22 thermal shift, SYPRO orange fluorescence; percent of sucrose octasulfate shift, DMSO zero; activity (Tm shift, normalised), % at 9.99 µM; 340,000 tested, 1.5% active;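 active = mean Tm shift, scaled 0 neutral to 100 positive control, at about 1.3% or above, every replicate too, limit read from the data; inconclusive = no clear call, values can overlap the other calls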
Ecoli rRNA inh: selective bacterial rRNA inhibition in E. coli; AID 720706; E. coli WT GFP vs humanized-ribosome RFP mutants, fluorescence, 24 h; hits give low values; DMSO median 0, no signal -100; 350,000 tested, 1.6% active; GFP signal change (wild-type ribosome), % (concentration not given with the values);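 active = significant combined selectivity score with lowered wild-type GFP, culture density cut under 30%, mutant RFP and density less affected; inactive = any of these conditions unmet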
The depositor's hits bear a star; ? = inconclusive; · = no result given; [ ] = another dose, or the depositor's remark.

SMILES	Cneo AK release	PGC1a acetyl inh	HIV Env fusion	ERAP1 HTS inh	FGF22 binding	Ecoli rRNA inh
CCOC(=O)c1c(NC(=O)C2CCCN2S(=O)(=O)c2cccc3nsnc23)sc(C)c1C (stereo unspecified)	7	8	64*	-2	0	9
CCN(c1ccccc1)S(=O)(=O)c1ccc(C(=O)Nc2c(C)n(C)n(-c3ccccc3)c2=O)cc1	1	3	57*	-2	0	-6
Cc1ccc(S(=O)(=O)N=Nc2c(O)[nH]c3ccccc23)cc1	0	9	-40	·	·	·
C/C(=N\S(=O)(=O)c1ccc(C)cc1)NC(=S)Nc1ccccc1	·	·	-24	-5	44*	13
Cc1ccc2c(c1)[nH]c1c(N3CCN(Cc4ccccc4)CC3)ncnc12	-6	-4	63*	·	·	·
Cc1ccc(C)c(S(=O)(=O)Nc2ccc(O)c(C(=O)O)c2)c1	·	·	-2	-2	·	8
O=C(O)c1cccc(S(=O)(=O)N(Cc2ccccc2)c2ccccc2)c1	·	6	-4	0	43	-39
COc1ccc(S(=O)(=O)N2CCCCCC2)cc1C(=O)NCCc1ccc(F)cc1	-2	-3	·	0	0	-27
COc1ccc(/C=C2\CCCC3C2=NN(C(=O)c2ccco2)C3c2ccc(OC)c(OC)c2)cc1OC (stereo unspecified)	1	-2	·	·	·	·
C/C(=N\NC(=O)c1ccc(NS(=O)(=O)c2cccs2)cc1)c1ccccc1	·	·	12	4	0	4
COc1ccc(OCCCC(=O)Nc2nc(C)c(C(C)=O)s2)cc1	·	-16	4	5	0	1
O=C(CN1CCOCC1)Nc1cccc(S(=O)(=O)N2CCCCCC2)c1	·	·	0	6	0	2
COc1ccc(C(=O)/C=C/c2ccc(O)cc2)cc1	-7	-16	·	-2	2.7*	·
COc1ccc(CCCC(=O)N/N=C\c2cccs2)cc1	·	12	-5	1	0	-23*
CCC(=O)N1N=C(c2ccc(NS(C)(=O)=O)cc2)CC1c1ccc(C)cc1 (stereo unspecified)	-2	-20	-38	·	·	·
COc1cc2cc(CN(CCc3cccc(C)c3)C(=S)NCCCN(C)C)c(=O)[nH]c2cc1OC	·	·	-25	3	0	-38*
COCCNC(=O)CN(Cc1ccc(F)cc1)C(=O)CCC(=O)Nc1nccs1	1	-9	-2	1	0	-27
CCN(CC)c1ccc(/C=N/NS(=O)(=O)c2cccc([N+](=O)[O-])c2)cc1	4	6	·	·	·	·
Cc1ccccc1-c1ccccc1N	2	18	1	-2	44*	3
N#C[C@@H]1[C@H](c2ccc(C#Cc3ccc(F)cc3)cc2)[C@@H](CO)N1C(=O)C1CC1	11	-11	21[16.7 µM]	-1	0	1
CCN1/C(=C/C=C/c2sc3ccccc3[n+]2CC)Sc2ccccc21	-8	-2	·	·	·	·
CC(C)NC(=O)N[C@H]1CC[C@@H](CCn2cc(-c3ccccc3)nn2)O[C@H]1CO	7	-1	-1[16.7 µM]	0	0	-5
C=CCN(C(=O)CCC(=O)Nc1cc(C)on1)C(C(=O)NC(C)(C)C)c1ccc(OC)cc1 (stereo unspecified)	3	-9	-3	-4	0	0
CSCc1cc(N2CCOCC2)nc(SCc2ccc(Cl)c(Cl)c2)n1	3	6	63*	-2	0	-22
c1ccc2c(c1)OCC(c1csc3ncnc(N4CCOCC4)c13)O2 (stereo unspecified)	·	·	70*	·	·	·
SMILES	Cneo AK release	PGC1a acetyl inh	HIV Env fusion	ERAP1 HTS inh	FGF22 binding	Ecoli rRNA inh
O=C(NCc1nc2ccccc2[nH]1)C1=C[C@H](c2ccccc2)C[C@H](OCc2ccc(CO)cc2)O1	1	-25	-2	2	1	-23
COC(=O)[C@H](CC(C)C)N(Cc1ccccc1)S(=O)(=O)N(Cc1ccc(OC)cc1)[C@@H](CC(C)C)C(=O)OC	2	·	75*	-2	0	16
Cc1ccc(C)c(OCC(=O)N2CCc3ccccc3C2)c1	-1	-7	·	-2	0	-17
COc1ccc(CNc2ncnc3cc(Cl)ccc23)cc1OC	·	·	39	-1	43*	-24
O=C(Nc1ccc([N+](=O)[O-])cc1)C(=O)Nc1cccc(C(=O)O)c1	-14	-6	115*	1	0	4
CC[C@H](C)[C@H](NC(N)=O)C(=O)Nc1ccc(C)cc1	·	·	18	3	0	11
Cc1n[nH]c(C)c1N=Nc1ccc(Br)cc1	3	-2	-13	-3	0	-36*
CN(C)S(=O)(=O)c1cccc(NC(=O)CNc2cccc(S(=O)(=O)N3CCCCC3)c2)c1	1	-10	64*	0	0	-8
Cc1ccc(S(=O)(=O)N(C)C[C@@H]2Oc3ccc(NC(=O)Nc4ccc(C(F)(F)F)cc4)cc3C(=O)N([C@H](C)CO)C[C@H]2C)cc1	1	9	·	-5	0	0
Cc1ccc2nc(-c3ccc(N4C(=O)CC(N5CCN(CCO)CC5)C4=O)cc3)sc2c1 (stereo unspecified)	·	·	-23	·	·	·
COc1ccc(N(C(=O)CCl)C(C(=O)NC2CCCCC2)c2cccnc2)cc1 (stereo unspecified)	·	·	51*	·	·	·
C[C@H]1CN([C@@H](C)CO)S(=O)(=O)c2ccc(C#Cc3cccc(F)c3)cc2O[C@@H]1CN(C)C	94*	-4	-6[16.7 µM]	5	-1	-56
C=CCN(CC=C)C(=S)NC(=O)c1ccc(OC)c(Br)c1	3	-2	·	·	·	·
CC(C)n1cc(CN2CCCC(C(=O)Nc3cccc(-c4cc5ccccc5[nH]4)c3)C2)cn1 (stereo unspecified)	0	-41	-13	-3	0	-69
O=C(Cn1ncc(Cl)c(Cl)c1=O)Nc1ccc2c(c1)OCO2	-1	5	-1	0	0	2
COc1cc(CNS(=O)(=O)c2ccc3c(c2)CC(C)N3C(=O)C2CCC2)cc(OC)c1OC (stereo unspecified)	0	·	57*	1	0	-15
CC(Sc1nc2ccccc2n1C)C(=O)Nc1ccc(N2CCOCC2)cc1 (stereo unspecified)	·	2	5	-3	0	-23*
CC1=C(C(=O)N(C)C)CC(CC(=O)NCc2ccco2)C(=O)N1Cc1ccccc1 (stereo unspecified)	0	-33	·	1	0	2
Cc1ccc2[nH]c3c(N4CCN(Cc5ccccc5)CC4)ncnc3c2c1	-16	67	97*	·	·	·
C[C@H](CO)N1C[C@H](C)[C@H](CN(C)Cc2ccccc2)OCCCC[C@H](C)Oc2ccc(NC(=O)Nc3ccc(C(F)(F)F)cc3)cc2C1=O	3	-3	66*[16.7 µM]	0	-1	·
O=S(=O)(Nc1ccn(-c2ccccc2)n1)c1ccc(Br)cc1	0	-3	·	-6	1	-46*
CCCCNC(=O)C(=O)N/N=C/c1ccc(C(=O)OC)cc1	·	-8	12	0	0	7
CCOC(=O)Nc1sc2c(c1C(N)=O)CCC(C)C2 (stereo unspecified)	·	-6	-2	·	·	·
CC(C)CC#Cc1ccc2c(c1)O[C@@H](CN(C)S(=O)(=O)c1cccc(F)c1)[C@@H](C)CN([C@H](C)CO)S2(=O)=O	-1	0	68*[16.7 µM]	-1	0	-2
CC(C)(C)OC(=O)N1CCN(C(=O)c2nc[nH]c2C(=O)N2CCN(c3ccccc3)CC2)CC1	4	·	?	-2	0	7
C[C@@]12C(=O)N(c3cccc(F)c3)C(=O)N1[C@H](c1ccc(F)cc1)[C@@H]1C(=O)N(C3CCCCC3)C(=O)[C@@H]12	0	4	·	·	·	·
COc1ccc(S(=O)(=O)n2ccc(-c3ccc(OCCN(C)c4ccccn4)cc3)n2)cc1	0	-18	75*	·	·	·
